pKi: −log10 of the molar value.
Tests used:
[1] = system: antigen-specific CD8+ T cells; experiment: In vivo cellular immune response assay; design: species or system C57BL/6 (B6) mice; details: for response rate of tetramer positive CD8+ T cells (day 7 = 100%): average, n = 3
Procedure, shortened: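 Mice aged 6-8 weeks immunized i.v. with 200 μL of 100 μg Trp1455/9M peptide, 50 μg anti-CD40 mAb (FGK-45.5) and 50 μg TLR2 agonist (test compound, Pam2CSK4 or Pam3CSK4). Submandibular blood taken on days 7, 21 and 34, red cells lysed with ammonium chloride. Stained 40 min on ice with anti-CD8a, PE Trp1455/9M/H-2Db tetramer and anti-MHC II. Tetramer+ CD8+ cells gated by flow cytometry; n=3.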

TLR2 = TLR2 (Homo sapiens, UniProt O60603); experiment: In cyto europium TRF competition binding assay; details: Ki (summary statement), cell line not specified, summary in discussion
TLR2, sequence (O60603 21-784): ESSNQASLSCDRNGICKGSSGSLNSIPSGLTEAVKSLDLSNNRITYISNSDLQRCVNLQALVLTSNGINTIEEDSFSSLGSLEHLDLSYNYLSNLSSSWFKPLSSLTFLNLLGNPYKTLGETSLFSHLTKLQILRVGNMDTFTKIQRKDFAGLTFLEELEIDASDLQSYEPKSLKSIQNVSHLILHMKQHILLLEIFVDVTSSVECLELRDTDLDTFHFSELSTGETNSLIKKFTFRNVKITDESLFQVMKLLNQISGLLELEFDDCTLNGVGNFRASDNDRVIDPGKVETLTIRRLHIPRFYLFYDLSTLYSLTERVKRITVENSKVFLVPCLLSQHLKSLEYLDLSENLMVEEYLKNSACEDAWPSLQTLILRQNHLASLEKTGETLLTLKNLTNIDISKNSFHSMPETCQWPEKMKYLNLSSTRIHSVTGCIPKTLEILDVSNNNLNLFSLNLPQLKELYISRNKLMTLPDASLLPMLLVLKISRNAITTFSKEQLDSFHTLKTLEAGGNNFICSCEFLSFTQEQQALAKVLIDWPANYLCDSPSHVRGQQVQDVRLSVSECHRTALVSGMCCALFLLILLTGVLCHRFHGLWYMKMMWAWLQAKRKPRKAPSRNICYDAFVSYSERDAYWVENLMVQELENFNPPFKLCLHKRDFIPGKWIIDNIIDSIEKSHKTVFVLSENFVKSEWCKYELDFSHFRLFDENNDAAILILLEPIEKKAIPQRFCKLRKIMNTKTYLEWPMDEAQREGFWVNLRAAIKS

Row | Compound | response rate of tetramer positive CD8+ T cells (day 7 = 100%) ([1]; day 21 post-immunization) [%] | response rate of tetramer positive CD8+ T cells (day 7 = 100%) ([1]; day 34 post-immunization) [%] | signs or symptoms of stress or toxicity in mice ([1]; over the course of the experiment (34 days), 50 μg i.v.) | pKi (TLR2)
1 | CCCCCCCCCCCCCCCC(=O)OC[C@H](CSC[C@H](NC(=O)COCC(=O)NCCCOCCOCCOCCCNC(C)=O)C(=O)NCC(=O)N[C@H](CO)C(=O)NCCCOCCOCCOCCCNC(=O)COCC(N)=O)OC(=O)CCCCCCCCCCCCCCC [Compound 10] | 25.7 | 12.7 | No signs or symptoms of stress or toxicity were observed | –
2 | CCCCCCCCCCCCCCCC(=O)OC[C@H](CSC[C@H](NC(=O)COCC(=O)NCCCOCCOCCOCCCNC(=O)CCSC1CC(=O)N(CCNC(=O)CCCCCN2C(=CC=C3CCCC(C=CC4=[N+](CCCCS(=O)(=O)O)c5ccc(S(=O)(=O)[O-])cc5C4(C)C)=C3Oc3ccc(S(=O)(=O)O)cc3)C(C)(C)c3cc(S(=O)(=O)O)ccc32)C1=O)C(=O)NCC(=O)N[C@H](CO)C(=O)NCCCOCCOCCOCCCNC(=O)COCC(N)=O)OC(=O)CCCCCCCCCCCCCCC (stereo partly shown) [Compound 13, IRDye800CW-Mpr-PEGO-Dhc(Pam2)-Gly-DSer-PEGO-NH2] | – | – | – | > 7.00
